Data taken from ChEMBL document CHEMBL2311500, “Identification and characterization of small molecules as potent and specific EPAC2 antagonists” (J Med Chem, 2013).
Activity calls are given as the source filed them. The rule behind the calls is not given here.

Experiments:
[1] = molecular target: T1, Rap guanine nucleotide exchange factor 4 (Homo sapiens, UniProt Q8WZA2); experiment: Antagonist activity at recombinant EPAC2 (unknown origin) assessed 8-NBD-cAMP substrate fluorescence intensity by substrate competing assay
Target sequence in this assay (Q8WZA2 whole entry): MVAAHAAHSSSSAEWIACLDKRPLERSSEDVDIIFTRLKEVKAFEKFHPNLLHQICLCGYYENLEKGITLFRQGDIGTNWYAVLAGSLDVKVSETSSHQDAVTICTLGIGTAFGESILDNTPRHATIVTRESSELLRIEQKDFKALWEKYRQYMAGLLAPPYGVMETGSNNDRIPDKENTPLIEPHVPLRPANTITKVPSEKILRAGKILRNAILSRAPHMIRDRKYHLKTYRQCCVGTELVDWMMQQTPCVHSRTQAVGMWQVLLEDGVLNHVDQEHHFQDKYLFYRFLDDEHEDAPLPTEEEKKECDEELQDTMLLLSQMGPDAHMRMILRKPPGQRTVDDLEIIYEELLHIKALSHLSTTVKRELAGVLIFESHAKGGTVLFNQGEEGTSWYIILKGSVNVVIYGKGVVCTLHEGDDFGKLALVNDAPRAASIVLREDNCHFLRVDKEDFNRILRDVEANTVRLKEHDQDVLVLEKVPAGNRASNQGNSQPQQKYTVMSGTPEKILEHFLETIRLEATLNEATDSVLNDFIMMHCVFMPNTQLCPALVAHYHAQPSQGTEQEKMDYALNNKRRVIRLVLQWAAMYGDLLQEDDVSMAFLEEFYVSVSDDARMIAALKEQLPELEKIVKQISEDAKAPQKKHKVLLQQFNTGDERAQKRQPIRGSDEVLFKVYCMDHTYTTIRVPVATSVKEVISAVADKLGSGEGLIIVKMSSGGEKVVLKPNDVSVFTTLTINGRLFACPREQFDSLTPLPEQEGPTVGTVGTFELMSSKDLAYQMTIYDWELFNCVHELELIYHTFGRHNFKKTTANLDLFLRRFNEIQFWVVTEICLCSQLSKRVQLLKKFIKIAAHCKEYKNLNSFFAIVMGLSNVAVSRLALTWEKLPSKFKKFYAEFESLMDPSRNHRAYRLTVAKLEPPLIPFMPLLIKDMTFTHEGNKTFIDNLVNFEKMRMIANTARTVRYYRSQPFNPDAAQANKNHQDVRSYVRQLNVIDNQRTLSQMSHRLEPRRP

Homo sapiens [2] = organism: Homo sapiens; experiment: Inhibition of PKA2 (unknown origin) assessed as inhibition of cAMP-induced activation at 25 uM by spectrophotometric analysis
Outline: (§1)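 Coupled pyruvate kinase/lactate dehydrogenase assay following NADH oxidation at 340 nm, at room temperature. The reaction was started with Kemptide (0.26 mM final). H89 (25 µM) served as the inhibition control.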

Homo sapiens [3] = organism: Homo sapiens; experiment: Inhibition of PKA1 (unknown origin) assessed as inhibition of cAMP-induced activation at 25 uM by spectrophotometric analysis; outline: as §1
[4] = molecular target: T2, Rap guanine nucleotide exchange factor 3 (Homo sapiens) (UniProt O95398); experiment: Inhibition of recombinant EPAC1 (unknown origin) assessed as inhibition of cAMP-mediated RAP1-GDP exchange activity at 25 uM by spectrofluorometric analysis
T2 sequence (whole entry): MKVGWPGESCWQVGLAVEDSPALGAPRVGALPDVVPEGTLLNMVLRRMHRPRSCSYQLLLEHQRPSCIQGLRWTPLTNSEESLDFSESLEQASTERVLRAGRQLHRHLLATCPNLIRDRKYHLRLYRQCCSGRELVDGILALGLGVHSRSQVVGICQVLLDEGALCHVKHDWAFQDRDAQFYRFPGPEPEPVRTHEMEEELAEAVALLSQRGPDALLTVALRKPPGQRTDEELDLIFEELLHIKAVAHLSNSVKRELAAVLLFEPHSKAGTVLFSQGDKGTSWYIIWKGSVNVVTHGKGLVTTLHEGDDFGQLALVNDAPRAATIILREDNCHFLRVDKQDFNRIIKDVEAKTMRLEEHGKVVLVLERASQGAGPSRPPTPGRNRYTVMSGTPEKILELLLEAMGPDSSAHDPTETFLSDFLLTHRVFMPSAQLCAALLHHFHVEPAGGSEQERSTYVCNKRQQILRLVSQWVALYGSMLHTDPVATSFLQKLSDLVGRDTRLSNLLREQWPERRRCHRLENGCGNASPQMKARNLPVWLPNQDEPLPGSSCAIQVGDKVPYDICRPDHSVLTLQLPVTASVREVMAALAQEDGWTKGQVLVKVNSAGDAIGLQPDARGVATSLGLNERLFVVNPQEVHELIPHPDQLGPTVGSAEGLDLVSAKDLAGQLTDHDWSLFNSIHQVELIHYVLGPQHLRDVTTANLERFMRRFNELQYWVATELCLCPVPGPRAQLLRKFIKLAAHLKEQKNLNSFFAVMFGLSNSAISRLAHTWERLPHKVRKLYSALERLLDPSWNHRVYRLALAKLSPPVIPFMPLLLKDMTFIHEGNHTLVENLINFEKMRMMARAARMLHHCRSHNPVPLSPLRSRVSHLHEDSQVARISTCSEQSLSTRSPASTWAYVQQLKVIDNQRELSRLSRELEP
Outline: (§2)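 Purified recombinant full-length EPAC1 or EPAC2 with 0.2 µM Mant-GDP-loaded Rap1B(1-167) in 50 mM Tris pH 7.5, 50 mM NaCl, 5 mM MgCl2, 1 mM DTT and 20 µM unlabeled GDP. […] Fluorescence decay (ex 366/em 450 nm) was recorded every 60 s over 6000 s.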

[5] = molecular target: T1, Rap guanine nucleotide exchange factor 4; experiment: Inhibition of recombinant EPAC2 (unknown origin) assessed as inhibition of cAMP-mediated guanine nucleotide exchange factor activity at 25 uM by spectrofluorometric analysis; outline: as §2
Target sequence in this assay (Q8WZA2 whole entry, looked up): as the sequence (Q8WZA2 whole entry) above

[6] = molecular target: T2, Rap guanine nucleotide exchange factor 3 (Homo sapiens); experiment: Inhibition FL-tagged full length human EPAC1 expressed in HEK293 cells assessed as inhibition of 007-AM-induced activation at 10 uM by FRET assay; assay type: cell-based
HEK293 = experiment: Inhibition of N-terminal CFP/C-terminal YFP tagged PKA (unknown origin) expressed in HEK293 cells assessed as inhibition of 8-Br-cAMP-AM-induced activation at 10 uM by FRET assay; assay type: cell-based; conditions: Homo sapiens
[7] = molecular target: T1, Rap guanine nucleotide exchange factor 4; conditions: HEK293, 10 uM
Target sequence in this assay (Q8WZA2 whole entry, looked up): as the sequence (Q8WZA2 whole entry) above

IC50 [1]	SMILES	also measured
> 300 µM	Cc1cc(C)c(S(=O)(=O)c2ccc(OC3CCN(C(=O)OC(C)(C)C)CC3)cc2)c(C)c1	
12.6 µM	Cc1cc(C)c(S(=O)(=O)n2ccc3ccncc32)c(C)c1	
4 µM	CCc1cccn1S(=O)(=O)c1ccc(C)cc1	
	Cc1ccc(S(=O)(=O)c2c(C)cc(C)cc2C)cc1	inhibition (Homo sapiens [2]): inactive; inhibition (Homo sapiens [3]): inactive; inhibition [4]: inactive; inhibition [5]: Active
8 µM	CCc1cccn1S(=O)(=O)c1ccc(OC)cc1	
	Cc1cc(C)c(S(=O)(=O)n2cc(C)cc2C)c(C)c1	inhibition [6]: inactive; inhibition (HEK293): inactive; inhibition (Homo sapiens [2]): inactive; inhibition (Homo sapiens [3]): inactive; inhibition [4]: inactive; inhibition [5]: Active; inhibition [7]: Active
1.2 µM	Cc1cc(C)c(S(=O)(=O)n2ccc3ccccc32)c(C)c1	
10.8 µM	Cc1cc(C)c(S(=O)(=O)n2ccc3cc(C(=O)O)ccc32)c(C)c1	
> 300 µM	Cc1cc(C)c(S(=O)(=O)c2ccc(-c3ccc(F)nc3)cc2)c(C)c1	
1.9 µM	COc1ccc(S(=O)(=O)c2c(C)cc(C)cc2C)cc1	
	O=S(=O)(NCCNC/C=C/c1ccc(Br)cc1)c1cccc2cnccc12	inhibition (Homo sapiens [2]): Active; inhibition (Homo sapiens [3]): Active
4 µM	Cc1cc(C)c(S(=O)(=O)c2ccc(I)cc2)c(C)c1	
18 µM	Nc1ccc(Nc2ccc(N)cc2S(=O)(=O)O)cc1	
0.7 µM	Cc1cc(C)c(S(=O)(=O)c2cc(C)c(C)cc2C)c(C)c1	
4.7 µM	CCc1cccn1S(=O)(=O)c1cc(C)cc(C)c1	
2.4 µM	Cc1cc(C)c(S(=O)(=O)n2ccc3cccnc32)c(C)c1	

IC50 [1]	SMILES	also measured
> 300 µM	Cc1cc(C)c(S(=O)(=O)c2ccc(OC3CCNCC3)cc2)c(C)c1	
> 300 µM	Cc1cc(C)c(S(=O)(=O)c2ccc(OC3CCCCC3)cc2)c(C)c1	
8.9 µM	Cc1cc(C)c(S(=O)(=O)n2ccc3cnccc32)c(C)c1	
> 300 µM	Cc1cc(C)c(S(=O)(=O)c2ccc(C3CCCCC3)cc2)c(C)c1	
> 300 µM	Cc1cc(C)c(S(=O)(=O)c2ccc(OCCN)cc2)c(C)c1	
3.8 µM	Cc1ccc(Nc2c(C)cc(C)cc2C)cc1	
> 300 µM	CCc1cccn1S(=O)(=O)c1ccc(C(F)(F)F)cc1	
1.3 µM	CCc1cccn1S(=O)(=O)c1ccc(C)cc1C	
> 300 µM	COC(=O)c1ccc2c(ccn2S(=O)(=O)c2c(C)cc(C)cc2C)c1	
5.3 µM	CCc1cccn1S(=O)(=O)c1ccccc1C	
> 300 µM	Cc1cc(C)c(Nc2nc(C)c(C)s2)c(C)c1	
3.8 µM	Cc1cc(C)c(S(=O)(=O)n2ccc3ncccc32)c(C)c1	
0.4 µM	Cc1cc(C)c(Nc2cc(Cl)ccc2Cl)c(C)c1	inhibition (Homo sapiens [2]): inactive; inhibition (Homo sapiens [3]): inactive; inhibition [4]: inactive; inhibition [5]: Active
0.9 µM	Cc1cc(C)c(Nc2cc(Cl)cc(Cl)c2)c(C)c1	
13.5 µM	Cc1cc(C)c(S(=O)(=O)c2ccc(O)cc2)c(C)c1	

SMILES	IC50 [1]	also measured
CCCCCc1ccc(S(=O)(=O)c2c(C)cc(C)cc2C)cc1	> 300 µM	
